Test results as given in ChEMBL document CHEMBL4376814, “Novel cyclin-dependent kinase 9 (CDK9) inhibitor with suppression of cancer stemness activity against non-small-cell lung cancer” (Eur J Med Chem, 2019).
Activity calls are given as the source filed them. The rule behind the calls is not given here.

Key:
CDK6/cyclin D3 = CDK6/cyclin D3 (Homo sapiens, UniProt Q00534); test: Inhibition of recombinant full-length human CDK6/cyclinD3 using histone H1 as substrate measured after 40 mins in presence of [gamma33P]ATP by scintillation counting method; assay type: protein-complex assay
SiHa = test: Antiproliferative activity against human SiHa cells assessed as inhibition of cell viability after 72 hrs by CCK-8 assay; assay type: functional, cell-based
Summary of the method: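 Cells kept at 37 °C, 5% CO2 in DMEM or RPMI-1640 with 10% FBS and 1% penicillin/streptomycin, then seeded at 3000 cells/well (adherent) or 10,000 cells/well (suspension). Exposed to a range of concentrations for 72 h. CCK-8 added for 1-4 h before reading A450. […] Three independent experiments.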

A549 [1] = test: Induction of apoptosis in human A549 cells assessed as necrotic cells at 1 uM after 48 hrs by AnnexinV-FITC/PI staining-based flow cytometric analysis (reference value: 0.664%); assay type: functional
A549 [2] = test: Inhibition of tumorsphere formation in human A549 cells after 2 weeks by microscopic analysis; assay type: functional, cell-based
NCI-H1299 [3] = test: Antitumour activity against human H1299 cells xenografted in po dosed Balb/c mouse assessed as inhibition of tumour growth after 21 days by digital caliper method; assay type: functional, organism-based
Summary of the method: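 Female nude mice, 6-8 weeks old, injected subcutaneously with 1×10^6 H1299 cells (100 µL of a 1×10^7/mL suspension in serum-free medium). At 100-120 mm3, randomized into groups of 5. Dosed orally each day for 21 days with drug dissolved in DMSO, or with vehicle. Caliper measurements and body weight taken every other day. Volume = short²×long×0.5. Growth inhibition based on change in volume relative to vehicle. Tumours weighed at the end.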

[4] = system: Tyrosine-protein kinase Blk (Homo sapiens), P51451 [UNDEFINED MUTATION]; test: Inhibition of full-length recombinant human BLK M287V mutant at 1 uM using poly(Glu, Tyr) 4:1 as substrate measured after 40 mins in presence of [gamma33P]ATP by scintillation counting method relative to control
Summary of the method: (§1)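 Percent inhibition of kinase activity at a single compound concentration, measured by the outsourced Eurofins KinaseProfiler panel. Values are the mean of two independent experiments.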

[5] = target: Mitogen-activated protein kinase kinase kinase 3 (Homo sapiens) (UniProt Q99759); test: Inhibition of full-length recombinant human MEKK3 at 1 uM using myelin basic protein as substrate measured after 120 mins in presence of [gamma33P]ATP by scintillation counting method relative to control; summary of the method: as §1
[6] = system: Hepatocyte growth factor receptor (Homo sapiens), P08581 [M1250T]; test: Inhibition of recombinant human MET A1209G/V1290L/M1268T mutant (974 to end residues) at 1 uM using KKKGQEEEYVFIE as substrate measured after 40 mins in presence of [gamma33P]ATP by scintillation counting method relative to control
[7] = target: Casein kinase II subunit alpha (Homo sapiens) (UniProt P68400); test: Inhibition of full length recombinant human CK2alpha1 at 1 uM using RRRDDDSDDD as substrate measured after 40 mins in presence of [gamma33P]ATP by scintillation counting method relative to control
[8] = system: Ribosomal protein S6 kinase beta-1 (Homo sapiens), P23443 [T412E]; test: Inhibition of recombinant full-length human p70S6K (1 to 421 residues) T412E mutant at 1 uM using KKRNRTLTV as substrate measured after 40 mins in presence of [gamma33P]ATP by scintillation counting method relative to control
[9] = target: Protein kinase C beta type (Homo sapiens) (UniProt P05771); test: Inhibition of recombinant human PKCbeta2 (2 to end residues) at 1 uM using histone H1 as substrate measured after 40 mins in presence of [gamma33P]ATP by scintillation counting method relative to control
[10] = target: Ephrin type-A receptor 4 (Homo sapiens) (UniProt P54764); test: Inhibition of recombinant human EphA4 (601 to 892 residues) at 1 uM using poly(Glu, Tyr) 4:1 as substrate measured after 40 mins in presence of [gamma33P]ATP by scintillation counting method relative to control
Summary of the method: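 Single-point inhibition at 1 µM was measured in the Eurofins KinaseProfiler panel. Values are the mean of two independent experiments.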

[11] = target: cGMP-dependent protein kinase 1 (Homo sapiens) (UniProt Q13976); test: Inhibition of recombinant full-length human PKG1beta at 1 uM using RRRLSFAEPG as substrate measured after 40 mins in presence of [gamma33P]ATP by scintillation counting method relative to control
[12] = target: Receptor-interacting serine/threonine-protein kinase 2 (Homo sapiens) (UniProt O43353); test: Inhibition of human RIPK2 (1 to 299 residues) at 1 uM using myelin basic protein as substrate measured after 120 mins in presence of [gamma33P]ATP by scintillation counting method relative to control; summary of the method: as §1
[13] = target: Tyrosine-protein kinase SYK (Homo sapiens) (UniProt P43405); test: Inhibition of recombinant full-length human Syk at 1 uM using poly(Glu, Tyr) 4:1 as substrate measured after 40 mins in presence of [gamma33P]ATP by scintillation counting method relative to control
[14] = target: TGF-beta receptor type-2 (Homo sapiens) (UniProt P37173); test: Inhibition of human TGFBR2 (188 to end residues) at 1 uM using myelin basic protein as substrate measured after 120 mins in presence of [gamma33P]ATP by scintillation counting method relative to control; summary of the method: as §1
[15] = target: Serine/threonine-protein kinase ULK2 (Homo sapiens) (UniProt Q8IYT8); test: Inhibition of human ULK2 (1 to 306 residues) using casein as substrate measured after 40 mins in presence of [gamma33P]ATP by scintillation counting method relative to control
[16] = target: Dual specificity mitogen-activated protein kinase kinase 2 (Homo sapiens) (UniProt P36507); test: Inhibition of recombinant full-length human MEK2 at 1 uM using unactive […] as substrate measured after 40 mins in presence of [gamma33P]ATP by scintillation counting method relative to control
[17] = target: Tyrosine-protein kinase Yes (Homo sapiens) (UniProt P07947); test: Inhibition of recombinant full-length human YES at 1 uM using poly(Glu, Tyr) 4:1 as substrate measured after 40 mins in presence of [gamma33P]ATP by scintillation counting method relative to control
[18] = target: Cyclin-dependent kinase 9 (Homo sapiens) (UniProt P50750); details: A549, 0.25 to 1 uM
NCI-H1299 [19] = test: Antitumour activity against human H1299 cells xenografted in Balb/c mouse assessed as effect on cyclin T1 level at 20 to 80 mg/kg, po administered for 3 weeks by immunohistochemistry
[20] = target: 3-phosphoinositide-dependent protein kinase 1 (Homo sapiens) (UniProt O15530); test: Inhibition of recombinant human PDK1 (52 to end residues) at 1 uM using PDKtide as substrate measured after 40 mins in presence of [gamma33P]ATP by scintillation counting method relative to control

Casein kinase II subunit alpha (Homo sapiens), sequence (P68400 whole entry, looked up, the tested form may be a part): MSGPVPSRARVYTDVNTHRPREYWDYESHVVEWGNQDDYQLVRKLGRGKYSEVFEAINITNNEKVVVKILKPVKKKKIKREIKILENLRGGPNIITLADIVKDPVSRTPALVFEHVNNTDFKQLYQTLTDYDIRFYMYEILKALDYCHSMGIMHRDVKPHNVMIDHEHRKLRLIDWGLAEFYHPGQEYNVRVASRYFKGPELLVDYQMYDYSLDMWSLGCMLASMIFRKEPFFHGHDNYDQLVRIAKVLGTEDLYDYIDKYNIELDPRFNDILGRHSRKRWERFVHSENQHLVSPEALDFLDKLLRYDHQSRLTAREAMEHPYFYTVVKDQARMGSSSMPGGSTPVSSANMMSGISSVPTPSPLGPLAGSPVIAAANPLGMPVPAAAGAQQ
Ribosomal protein S6 kinase beta-1 (Homo sapiens), P23443 [T412E], sequence (P23443 whole entry T412E, looked up, the tested form may be a part): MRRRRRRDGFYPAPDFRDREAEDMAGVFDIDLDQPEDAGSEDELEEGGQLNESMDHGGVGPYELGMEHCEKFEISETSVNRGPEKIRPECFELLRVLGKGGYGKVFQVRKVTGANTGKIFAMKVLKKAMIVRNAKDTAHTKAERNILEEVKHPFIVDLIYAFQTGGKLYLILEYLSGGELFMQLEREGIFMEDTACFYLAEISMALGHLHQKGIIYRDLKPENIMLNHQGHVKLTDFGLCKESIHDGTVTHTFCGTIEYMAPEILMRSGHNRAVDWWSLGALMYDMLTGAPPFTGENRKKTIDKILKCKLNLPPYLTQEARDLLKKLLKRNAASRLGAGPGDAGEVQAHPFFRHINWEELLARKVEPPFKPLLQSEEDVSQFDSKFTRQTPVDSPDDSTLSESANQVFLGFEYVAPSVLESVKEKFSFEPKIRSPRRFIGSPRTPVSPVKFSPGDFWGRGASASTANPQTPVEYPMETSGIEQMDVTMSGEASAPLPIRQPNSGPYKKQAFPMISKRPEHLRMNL
Receptor-interacting serine/threonine-protein kinase 2 (Homo sapiens), sequence (O43353 whole entry, the tested form may be a part): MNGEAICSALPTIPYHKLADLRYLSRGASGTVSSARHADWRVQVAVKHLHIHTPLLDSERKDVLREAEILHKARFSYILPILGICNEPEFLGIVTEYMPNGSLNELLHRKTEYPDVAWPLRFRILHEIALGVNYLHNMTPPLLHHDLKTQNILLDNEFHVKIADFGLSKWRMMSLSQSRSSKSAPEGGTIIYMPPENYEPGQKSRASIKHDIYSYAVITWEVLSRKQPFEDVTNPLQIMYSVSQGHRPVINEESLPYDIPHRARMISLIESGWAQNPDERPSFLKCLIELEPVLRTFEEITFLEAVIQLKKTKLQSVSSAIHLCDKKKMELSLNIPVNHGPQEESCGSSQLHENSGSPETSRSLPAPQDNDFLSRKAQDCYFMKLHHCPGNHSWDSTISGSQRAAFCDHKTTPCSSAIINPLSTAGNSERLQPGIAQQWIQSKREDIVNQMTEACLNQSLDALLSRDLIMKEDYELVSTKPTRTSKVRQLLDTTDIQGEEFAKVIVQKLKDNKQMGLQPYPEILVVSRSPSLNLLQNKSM
Protein kinase C beta type (Homo sapiens), sequence (P05771 2-671 limits assumed): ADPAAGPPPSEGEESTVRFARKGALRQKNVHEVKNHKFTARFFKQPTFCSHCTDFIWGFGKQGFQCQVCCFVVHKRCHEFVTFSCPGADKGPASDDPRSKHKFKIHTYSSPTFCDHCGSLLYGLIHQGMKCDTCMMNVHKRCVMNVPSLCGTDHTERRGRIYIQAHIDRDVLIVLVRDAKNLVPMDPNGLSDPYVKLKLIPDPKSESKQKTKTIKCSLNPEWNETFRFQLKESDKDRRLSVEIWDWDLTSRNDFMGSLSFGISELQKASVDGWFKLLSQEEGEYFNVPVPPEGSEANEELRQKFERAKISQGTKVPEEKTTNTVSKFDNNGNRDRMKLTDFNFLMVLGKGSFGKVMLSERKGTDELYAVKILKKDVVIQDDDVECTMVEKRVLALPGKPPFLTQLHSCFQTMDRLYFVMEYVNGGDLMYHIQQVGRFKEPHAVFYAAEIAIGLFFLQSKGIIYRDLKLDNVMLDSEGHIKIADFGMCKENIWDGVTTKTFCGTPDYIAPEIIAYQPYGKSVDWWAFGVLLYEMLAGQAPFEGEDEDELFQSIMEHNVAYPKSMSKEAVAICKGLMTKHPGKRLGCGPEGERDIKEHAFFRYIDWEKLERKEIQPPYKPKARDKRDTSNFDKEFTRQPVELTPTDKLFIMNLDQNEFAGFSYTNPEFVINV
Ephrin type-A receptor 4 (Homo sapiens), sequence (P54764 whole entry, the tested form may be a part): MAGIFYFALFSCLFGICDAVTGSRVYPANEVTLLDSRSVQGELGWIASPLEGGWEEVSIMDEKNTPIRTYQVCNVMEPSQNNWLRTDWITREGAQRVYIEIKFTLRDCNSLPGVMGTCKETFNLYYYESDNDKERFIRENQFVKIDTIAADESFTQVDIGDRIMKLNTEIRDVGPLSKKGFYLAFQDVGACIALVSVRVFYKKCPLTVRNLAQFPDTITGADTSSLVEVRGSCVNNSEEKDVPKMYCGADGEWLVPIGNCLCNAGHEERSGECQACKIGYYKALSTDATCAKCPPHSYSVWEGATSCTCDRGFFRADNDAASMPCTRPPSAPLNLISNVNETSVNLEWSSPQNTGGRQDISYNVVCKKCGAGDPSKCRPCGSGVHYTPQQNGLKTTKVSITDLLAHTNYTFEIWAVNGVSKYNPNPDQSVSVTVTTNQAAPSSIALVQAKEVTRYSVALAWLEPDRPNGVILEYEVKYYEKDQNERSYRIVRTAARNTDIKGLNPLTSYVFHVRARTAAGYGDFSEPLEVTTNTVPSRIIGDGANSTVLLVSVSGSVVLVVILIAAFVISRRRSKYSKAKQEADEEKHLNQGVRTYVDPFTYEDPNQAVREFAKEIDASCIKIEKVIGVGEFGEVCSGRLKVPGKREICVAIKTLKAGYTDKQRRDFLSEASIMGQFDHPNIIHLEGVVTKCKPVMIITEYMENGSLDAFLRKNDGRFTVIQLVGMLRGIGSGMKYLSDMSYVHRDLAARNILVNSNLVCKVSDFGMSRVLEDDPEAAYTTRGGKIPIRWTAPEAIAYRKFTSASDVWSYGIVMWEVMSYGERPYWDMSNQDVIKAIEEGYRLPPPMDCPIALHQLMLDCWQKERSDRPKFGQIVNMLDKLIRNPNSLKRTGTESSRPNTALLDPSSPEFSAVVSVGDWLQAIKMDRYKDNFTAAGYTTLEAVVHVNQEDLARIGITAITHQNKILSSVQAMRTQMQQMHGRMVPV
cGMP-dependent protein kinase 1 (Homo sapiens), sequence (Q13976 whole entry, the tested form may be a part): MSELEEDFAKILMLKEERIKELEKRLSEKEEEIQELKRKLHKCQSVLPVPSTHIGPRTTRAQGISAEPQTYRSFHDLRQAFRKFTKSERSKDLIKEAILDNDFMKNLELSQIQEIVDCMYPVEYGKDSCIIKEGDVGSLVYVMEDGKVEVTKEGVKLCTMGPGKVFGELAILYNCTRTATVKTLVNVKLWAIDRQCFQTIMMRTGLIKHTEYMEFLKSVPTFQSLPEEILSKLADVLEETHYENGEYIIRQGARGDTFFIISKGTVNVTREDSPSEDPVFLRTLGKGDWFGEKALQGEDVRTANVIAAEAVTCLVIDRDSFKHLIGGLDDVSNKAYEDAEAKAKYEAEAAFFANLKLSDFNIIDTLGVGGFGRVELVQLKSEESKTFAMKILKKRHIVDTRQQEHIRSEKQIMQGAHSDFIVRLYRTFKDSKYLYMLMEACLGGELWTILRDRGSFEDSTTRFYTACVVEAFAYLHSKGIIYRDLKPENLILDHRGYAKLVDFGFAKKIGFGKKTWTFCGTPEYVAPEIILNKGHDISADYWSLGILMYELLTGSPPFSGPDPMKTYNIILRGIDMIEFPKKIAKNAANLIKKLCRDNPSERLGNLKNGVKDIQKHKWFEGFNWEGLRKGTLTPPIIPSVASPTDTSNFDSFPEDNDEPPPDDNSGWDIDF
TGF-beta receptor type-2 (Homo sapiens), sequence (P37173 whole entry, the tested form may be a part): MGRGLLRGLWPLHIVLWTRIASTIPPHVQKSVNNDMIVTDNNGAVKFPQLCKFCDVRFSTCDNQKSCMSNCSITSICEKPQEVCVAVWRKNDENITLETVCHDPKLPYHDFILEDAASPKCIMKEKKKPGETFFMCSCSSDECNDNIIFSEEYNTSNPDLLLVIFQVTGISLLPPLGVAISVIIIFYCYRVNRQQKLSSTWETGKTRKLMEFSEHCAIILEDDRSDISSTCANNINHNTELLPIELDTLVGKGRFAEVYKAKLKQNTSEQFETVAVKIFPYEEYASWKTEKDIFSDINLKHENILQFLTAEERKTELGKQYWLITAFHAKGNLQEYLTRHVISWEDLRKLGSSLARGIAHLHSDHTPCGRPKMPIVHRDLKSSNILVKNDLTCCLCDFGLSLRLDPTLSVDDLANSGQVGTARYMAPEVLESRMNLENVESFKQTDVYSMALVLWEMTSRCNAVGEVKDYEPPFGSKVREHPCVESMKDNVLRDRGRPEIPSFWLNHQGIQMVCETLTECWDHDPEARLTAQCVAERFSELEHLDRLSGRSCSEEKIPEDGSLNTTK
Dual specificity mitogen-activated protein kinase kinase 2 (Homo sapiens), sequence (P36507 whole entry): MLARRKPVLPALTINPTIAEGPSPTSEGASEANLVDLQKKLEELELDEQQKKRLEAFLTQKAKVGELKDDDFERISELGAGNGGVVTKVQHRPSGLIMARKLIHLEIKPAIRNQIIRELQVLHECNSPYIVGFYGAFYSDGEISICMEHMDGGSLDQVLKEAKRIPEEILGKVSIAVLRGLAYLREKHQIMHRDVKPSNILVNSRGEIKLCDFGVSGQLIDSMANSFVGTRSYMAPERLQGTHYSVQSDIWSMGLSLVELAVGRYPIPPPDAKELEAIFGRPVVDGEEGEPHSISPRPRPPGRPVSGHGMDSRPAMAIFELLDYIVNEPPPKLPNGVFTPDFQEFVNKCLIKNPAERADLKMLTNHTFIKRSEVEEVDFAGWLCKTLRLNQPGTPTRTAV

SMILES: CN(C)C(=O)c1cc2cnc(Nc3ccc(NC(=O)CCCCCCCN=C=S)cc3)nc2n1C1CCCC1
- IC50 (CDK6/cyclin D3): 145 nM
- IC50 (SiHa): 1810 nM
- Activity (A549 [1]): 7.76%
- inhibition (A549 [2]): Dose-dependent effect
- TGI (NCI-H1299 [3]): Dose-dependent effect
- inhibition [4]: 45%
- inhibition [5]: 66%
- inhibition [6]: 60%
- inhibition [7]: -5%
- inhibition [8]: 40%
- inhibition [9]: 72%
- inhibition [10]: 1%
- inhibition [11]: 0%
- inhibition [12]: 24%
- inhibition [13]: 22%
- inhibition [14]: 15%
- inhibition [15]: -7%
- inhibition [16]: 8%
- inhibition [17]: 61%
- inhibition [18]: Active
- Activity (NCI-H1299 [19]): inactive
- inhibition [20]: 1%
